Experimental data of several laboratories.
Protocols differ between the studies behind these lines.
Target: Tyrosine-protein kinase Fer (FER, Homo sapiens, UniProt P16591)

SMILES | read-out | action | method | concentration | quantity | value
COc1cc(Nc2ncc(F)c(Nc3ccc4c(n3)NC(=O)C(C)(C)O4)n2)cc(OC)c1OC | binding | – | competition with immobilised ligand | 10 µM | inhibition | 78%
C#Cc1n[nH]c2c(-c3cn([C@@H](C)c4ccccc4)c(=O)[nH]c3=O)cc(F)cc12 | enzyme activity | inhibitor | – | 0.1 µM | inhibition | 1.5%
COc1ncccc1-c1cnn2ccc(N3CCN(C(=O)OC(C)C)CC3)nc12 | binding | – | competition with immobilised ligand | 1 µM | remaining binding | 100%
CC(C)(C)c1cc(C=C(C#N)C#N)cc(Br)c1O | enzyme activity | inhibitor | – | 0.5 µM | remaining activity | 100%
Nc1ncc(-c2nc(N3CCOCC3)nc(N3CCOCC3)n2)c(C(F)F)n1 | binding | – | competition with immobilised ligand | 10 µM | remaining binding | 67%
Cc1nn(C)cc1-c1nc2c(N3CCN(Cc4ccc(Cl)cc4)CC3)c(Cl)cnc2[nH]1 | binding | – | competition with immobilised ligand | 1 µM | remaining binding | 100%
CCn1cnc2c(Nc3cccc(Cl)c3)nc(N[C@H]3CCCC[C@H]3N)nc21 | enzyme activity | inhibitor | – | 0.5 µM | remaining activity | 86.8%
Cn1cc(-c2cccc(N3CCc4c(sc5c4CC(C)(C)C5)C3=O)c2CO)cc(Nc2ccncn2)c1=O | enzyme activity | inhibitor | – | 1 µM | inhibition | 9%
Cn1cncc1[C@@](O)(COc1ccc(C#N)cc1-c1ccc(OC(F)(F)F)cc1)c1ccc(C#N)cc1 | cell-free assay | – | competition with immobilised ligand | 1 µM | remaining binding | 100%
Cn1cc(-c2cc(F)cc(N3CCn4c(cc5c4CCCC5)C3=O)c2CO)cc(Nc2ccc(N3CCN(C4COC4)CC3)cn2)c1=O | enzyme activity | inhibitor | – | 0.1 µM | inhibition | 10%
C#Cc1n[nH]c2c(-c3cn([C@@H](C)c4ccccn4)c(=O)[nH]c3=O)cc(F)cc12 | enzyme activity | inhibitor | – | 0.1 µM | inhibition | 3.7%
